WT yeast gro inh – growth inhibition of WT yeast, mitochondrial fusion screen | mitochondrial fusion phenotypic screen, WT strain | inhibition, % at 10 µM | 190,000 compounds, 2.1% hits | AID 1362; in the data active means inhibition above about 58%; tested in S. cerevisiae
Cl transport mod – modulators of human KCC2 chloride dependent transport | 190,000 compounds, 2.2% hits | KCC2 cells, thallium flux FluoZin-2 fluorescence | Q9H2X9 | B-score of Tl+ flux slope (higher = more flux/activation; lower = inhibition) at 10 µM;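 active means thallium flux slope and its plate-corrected score both differing from the plate sample mean at a set confidence after two filtering rounds, in either direction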;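 further: slope of fluorescence scaled to starting intensity during 10 to 20 s after thallium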
Target sequence (Q9H2X9 whole entry, looked up): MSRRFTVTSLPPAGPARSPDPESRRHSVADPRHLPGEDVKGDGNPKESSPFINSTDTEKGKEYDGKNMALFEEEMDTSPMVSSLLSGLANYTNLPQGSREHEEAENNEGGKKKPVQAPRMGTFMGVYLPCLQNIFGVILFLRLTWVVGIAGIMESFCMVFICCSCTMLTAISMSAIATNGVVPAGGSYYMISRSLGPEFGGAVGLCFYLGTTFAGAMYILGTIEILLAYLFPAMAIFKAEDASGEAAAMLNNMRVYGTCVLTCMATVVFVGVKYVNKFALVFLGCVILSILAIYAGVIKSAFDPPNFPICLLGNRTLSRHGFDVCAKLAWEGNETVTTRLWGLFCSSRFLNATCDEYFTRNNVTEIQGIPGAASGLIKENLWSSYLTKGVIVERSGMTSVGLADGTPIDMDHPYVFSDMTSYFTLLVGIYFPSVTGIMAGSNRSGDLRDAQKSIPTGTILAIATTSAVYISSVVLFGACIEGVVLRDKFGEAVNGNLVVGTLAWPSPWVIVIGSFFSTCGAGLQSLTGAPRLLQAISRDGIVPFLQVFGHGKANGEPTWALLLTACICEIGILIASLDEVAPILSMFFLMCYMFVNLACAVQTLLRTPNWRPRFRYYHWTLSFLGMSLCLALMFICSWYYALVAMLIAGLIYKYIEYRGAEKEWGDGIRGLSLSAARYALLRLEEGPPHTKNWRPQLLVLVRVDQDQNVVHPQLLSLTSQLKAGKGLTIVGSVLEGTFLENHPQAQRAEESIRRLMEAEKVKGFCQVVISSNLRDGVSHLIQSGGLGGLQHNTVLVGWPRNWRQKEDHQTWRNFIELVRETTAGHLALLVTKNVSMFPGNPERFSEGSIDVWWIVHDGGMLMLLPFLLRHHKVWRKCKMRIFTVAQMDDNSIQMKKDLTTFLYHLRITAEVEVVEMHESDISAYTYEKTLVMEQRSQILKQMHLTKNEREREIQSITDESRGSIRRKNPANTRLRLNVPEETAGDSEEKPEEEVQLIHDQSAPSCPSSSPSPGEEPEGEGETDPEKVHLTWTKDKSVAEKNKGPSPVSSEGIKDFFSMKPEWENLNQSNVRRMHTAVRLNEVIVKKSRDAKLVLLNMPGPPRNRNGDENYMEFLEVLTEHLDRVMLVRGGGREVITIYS
Yeast life ext – extends the lifespan of yeast. 130,000 compounds, 0.68% hits. AID 775. S. cerevisiae growth with nicotinamide, OD615; deaD strain in restrictive glucose medium. inhibition of the nicotinamide effect, % at 10 µM;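 active means inhibition above a set limit, placed 3 SD over the median of all compounds, cut at about 26% in these data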
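Test system – modified budding yeast, DeaD strain · Compound – single dose 10 µM compound, 0.25% DMSO · Times – culture preincubation 4 h, compound exposure 48 h, both 30 °C · Detection – optical density (absorbance) at 615 nm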
Yeast growth inh – chemicals that inhibit yeast BB579 growth in restrictive medium (lifespan-shortening candidates); S. cerevisiae BB579 growth, OD615, 48 h; inhibition, % at 10 µM; 140,000 compounds, 0.51% hits; AID 804;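 active means inhibition above a set limit, 3 SD over the mean compound inhibition, cut at about 44% in these data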
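test system = yeast BB579 (DeaD) | buffer or medium = restrictive CSMM-D medium | doses = single compound dose of 10 µM, 0.25% DMSO final | times = 4 h preincubation and 48 h exposure at 30 °C | technique = culture absorbance at 615 nm | benchmarks = amphotericin B 10 µg/mL, positive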
RAM network inh – blocks the yeast RAM network; S. cerevisiae dse1pr::URA3 reporter, 5-FOA growth OD615, 2 d; analog-sensitive cbk1-as2 kinase mutant strain; inhibition, % at 50 µM; 190,000 compounds, 1.8% hits;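 active means inhibition above a set limit, 3 SD over mean compound inhibition, cut at about 8.4% in these data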;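 further: inhibition rescues growth on 5-FOA so higher OD means more RAM inhibition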
Hits are given with their value. Shown are actives, neighbours in structure and some others; about 5.5% of the full set was active somewhere.

What do the screens show for `CCOCCCNC(=S)Nc1cc(C)cc(C)c1`?
WT yeast gro inh: inactive; Cl transport mod: inactive; Yeast life ext: inactive; Yeast growth inh: inactive; RAM network inh: inactive

How did COc1ccc(/C(C)=N/NC(=O)CNC(=O)CCc2ccccc2)c(OC)c1 do in these assays?
Cl transport mod: inactive

What do the screens show for `COc1ccccc1/C=C\C=N\n1c(C2CCCCC2)n[nH]c1=S`?
WT yeast gro inh: 70; Cl transport mod: inactive; Yeast life ext: inactive; Yeast growth inh: inactive; RAM network inh: inactive

What do the screens show for `Cc1ccccc1NC(=S)NCc1ccc2[nH]c3c(c2c1)CCCC3`?
WT yeast gro inh: 79; Cl transport mod: inactive; Yeast life ext: inactive; Yeast growth inh: inactive; RAM network inh: inactive

What do the screens show for `CCOC(=O)N(C)OC(=O)Nc1ccc(Cl)c(Cl)c1`?
WT yeast gro inh: 62; Yeast life ext: inactive; Yeast growth inh: inactive; RAM network inh: inactive

Results for CN(C1=C(NC(=O)c2ccc(Cl)cc2)C(=O)c2ccccc2C1=O)c1ccccc1 ?
WT yeast gro inh: 73; Cl transport mod: inactive; Yeast life ext: inactive; Yeast growth inh: inactive; RAM network inh: inactive

How did O=C(CN1C(=O)S/C(=C/c2cc(Br)cs2)C1=O)N1CCOCC1 do in these assays?
WT yeast gro inh: inactive; Cl transport mod: inactive; Yeast life ext: inactive; Yeast growth inh: inactive; RAM network inh: inactive

What do the screens show for `CC1(C)Cc2c(sc3[nH]c(=S)n(Cc4ccco4)c(=O)c23)CO1`?
WT yeast gro inh: inactive; Cl transport mod: 9; Yeast life ext: inactive; Yeast growth inh: inactive; RAM network inh: inactive

How did CN(CC(=O)Nc1ccccc1Sc1ccccc1)C1CCCCC1 do in these assays?
WT yeast gro inh: 76; Cl transport mod: inactive; RAM network inh: inactive

Results for O=c1c2[nH]c3ccccc3c2ncn1Cc1ccco1 ?
WT yeast gro inh: inactive; Cl transport mod: inactive; Yeast life ext: 72; Yeast growth inh: inactive; RAM network inh: inactive

Results for CC1=C(c2ccccc2)C(=S)NC(C)(C)C1 ?
Cl transport mod: inactive

What do the screens show for `CCc1nnc(NC(=O)CSc2nnc(-c3ccccc3O)n2-c2ccc(C)cc2C)s1`?
WT yeast gro inh: inactive; Cl transport mod: inactive; Yeast life ext: inactive; Yeast growth inh: inactive; RAM network inh: 8.5

How did CCC1SC(CC)C(=O)N(CC(=O)Nc2ccc3c(c2)OCO3)C1=O (configuration not stated) do in these assays?
WT yeast gro inh: inactive; Cl transport mod: inactive; Yeast life ext: inactive; Yeast growth inh: inactive; RAM network inh: inactive

How did O=P(O)(CCc1ccccc1)CN1CCCCC1 do in these assays?
WT yeast gro inh: inactive; Cl transport mod: inactive; Yeast life ext: inactive; Yeast growth inh: inactive; RAM network inh: inactive

How did COCc1cc(SC2CCCCC2)nc(C)n1 do in these assays?
WT yeast gro inh: inactive; Cl transport mod: inactive; RAM network inh: inactive

How did Cc1nn(-c2ccc([N+](=O)[O-])cc2)c2c1C(c1ccc(OC(F)F)cc1)N1C(=N2)C(=O)Nc2ccccc21 (configuration not stated) do in these assays?
WT yeast gro inh: inactive; Cl transport mod: inactive; RAM network inh: inactive

What do the screens show for `COC(=O)c1cc(Sc2c(Cl)cccc2Cl)ccn1`?
WT yeast gro inh: inactive; Cl transport mod: inactive; RAM network inh: inactive

Results for Cc1sc(NC(=O)c2ccccc2)c(C(c2ccc(Cl)cc2)N2CCN(CCO)CC2)c1C (configuration not stated) ?
WT yeast gro inh: 91; Cl transport mod: inactive; Yeast life ext: inactive; Yeast growth inh: inactive; RAM network inh: inactive

Results for CSc1ccccc1C(=O)N1CCN(c2ncccn2)CC1 ?
WT yeast gro inh: inactive; Cl transport mod: inactive; RAM network inh: inactive

Results for COC(=O)C1=C(C)N=c2s/c(=C/c3ccoc3)c(=O)n2C1c1ccccc1 (configuration not stated) ?
WT yeast gro inh: inactive; Cl transport mod: inactive; Yeast life ext: inactive; Yeast growth inh: inactive; RAM network inh: inactive

What do the screens show for `O=C(OCC(=O)N1CCN(C(=O)c2ccco2)CC1)c1cc(-c2ccccc2)nc2ccccc12`?
WT yeast gro inh: inactive; Cl transport mod: inactive; Yeast life ext: inactive; Yeast growth inh: inactive; RAM network inh: inactive

How did COc1cccc(-c2nc(CS(=O)(=O)CC(=O)NCCCN3CCc4ccccc4C3)c(C)o2)c1 do in these assays?
WT yeast gro inh: inactive; Cl transport mod: -3.9; Yeast life ext: inactive; Yeast growth inh: inactive; RAM network inh: inactive

What do the screens show for `N#C/C(=C(/O)c1ccc([N+](=O)[O-])o1)c1nc2ccccc2[nH]1`?
Cl transport mod: inactive

How did CCCc1cc(-c2n[nH]c(C)c2-c2ccc(C(=O)OCC)o2)c(O)cc1O do in these assays?
WT yeast gro inh: inactive; Cl transport mod: inactive; Yeast life ext: inactive; Yeast growth inh: inactive; RAM network inh: 9.6

Results for Cn1c(C(=O)O)cc2c(=O)n3ccccc3nc21 ?
Cl transport mod: inactive

Results for O=C(OCC(=O)N1CCN(C(=O)c2ccco2)CC1)c1cn(-c2ccccc2)nc1-c1ccccc1 ?
WT yeast gro inh: 80; Cl transport mod: inactive; Yeast life ext: inactive; Yeast growth inh: inactive; RAM network inh: inactive

How did CCCC1CCC(c2ccc(C(N)=O)cc2)CC1 (configuration not stated) do in these assays?
WT yeast gro inh: inactive; Cl transport mod: inactive; Yeast life ext: inactive; Yeast growth inh: inactive; RAM network inh: inactive

Results for COc1cc(CNn2cn[nH]c2=S)cc(Cl)c1OCc1ccc(F)cc1 ?
WT yeast gro inh: 66; Cl transport mod: inactive; Yeast life ext: inactive; Yeast growth inh: inactive; RAM network inh: inactive

How did CCOC(=O)N1C=CC=C[C@@H]2[C@@H](N3C(=O)c4ccccc4C3=O)C(=O)N21 do in these assays?
WT yeast gro inh: inactive; Cl transport mod: inactive; Yeast life ext: inactive; Yeast growth inh: inactive; RAM network inh: inactive

Results for Cc1ccc(C(=O)NNC(=S)NC(=O)c2ccco2)cc1 ?
WT yeast gro inh: inactive; Cl transport mod: 55; RAM network inh: inactive

Results for CCCn1c(C)cc(C(=O)COC(=O)c2ccc[nH]c2=O)c1C ?
WT yeast gro inh: inactive; Cl transport mod: inactive; Yeast life ext: inactive; Yeast growth inh: 45; RAM network inh: inactive

What do the screens show for `CC1CCCCN1C(=O)Cn1cc(C=O)c2ccccc21` (configuration not stated)?
WT yeast gro inh: inactive; Cl transport mod: inactive; Yeast life ext: inactive; Yeast growth inh: inactive; RAM network inh: inactive

What do the screens show for `O=C(CN1C(=O)CC(c2ccccc2)S(=O)(=O)c2ccccc21)N1CCCCC1` (configuration not stated)?
WT yeast gro inh: inactive; Cl transport mod: inactive; RAM network inh: inactive

What do the screens show for `S=C(NCCc1ccc(Cl)cc1)NC1CCCC1`?
WT yeast gro inh: 65; Cl transport mod: inactive; RAM network inh: inactive

Screening data from PubChem.
